In ChEMBL document CHEMBL1240350, “In vitro activity of CEM-101 against Streptococcus pneumoniae and Streptococcus pyogenes with defined macrolide resistance mechanisms” (Antimicrob Agents Chemother, 2010):

Tests used:
Streptococcus pneumoniae [1] = experiment: Antibacterial activity against macrolide-susceptible Streptococcus pneumoniae 1077 after 49 passages and 10 compound-free subculturing by retest method; format: functional
Streptococcus pneumoniae [2] = experiment: Antibacterial activity against quinolone-susceptible Streptococcus pneumoniae after overnight incubation by agar dilution method; format: functional
Summary of the method: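 Agar dilution on Mueller-Hinton agar supplemented with 5% sheep blood. Inoculum 10^4 CFU/spot, incubated overnight at 35°C in ambient air. Test strains were clinical pneumococcal isolates. S. pneumoniae ATCC 49619 was included as the quality control strain in each run. MIC range, MIC50 and MIC90 were reported for each susceptibility category.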

Streptococcus pyogenes [3] = experiment: Antibacterial activity against macrolide-resistant Streptococcus pyogenes 2011 harboring mef(A) gene after 50 passages following overnight incubation by agar dilution method
Streptococcus pneumoniae [4] = experiment: Antibacterial activity against macrolide-resistant Streptococcus pneumoniae harboring erm(B) and mef(A) gene after overnight incubation by agar dilution method; format: functional
Summary of the method: (§1)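 Agar dilution MICs on Mueller-Hinton agar with 5% sheep blood. Inoculum 10^4 CFU/spot, incubated overnight at 35°C in ambient air. Clinical S. pneumoniae or group A streptococcal isolates; resistance genotypes (erm(B), erm(A), mef(A)/mef(E)) were assigned by PCR. S. pneumoniae ATCC 49619 served as QC strain in each run. Range, MIC50 and MIC90 reported per phenotype group.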

Streptococcus pneumoniae [5] = experiment: Antibacterial activity against macrolide-resistant Streptococcus pneumoniae 2686 harboring mutation in L4 ribosomal protein after 25 passages and 10 compound-free subculturing by retest method; format: functional
Streptococcus pneumoniae [6] = experiment: Antibacterial activity against macrolide-susceptible Streptococcus pneumoniae 1077 after 15 passages and 10 compound-free subculturing by retest method; format: functional
Streptococcus pneumoniae [7] = experiment: Antibacterial activity against macrolide-resistant Streptococcus pneumoniae harboring mef(A) gene after overnight incubation by agar dilution method; format: functional; summary of the method: as §1
Streptococcus pneumoniae [8] = experiment: Antibacterial activity against Streptococcus pneumoniae harboring erm(A) gene after overnight incubation by agar dilution method; format: functional
Summary of the method: (§2)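 Clinical isolates collected 1998–2008, with macrolide-resistance genes confirmed by PCR. MICs by agar dilution on Mueller-Hinton agar with 5% sheep blood. Inoculum 10^4 CFU/spot, incubated overnight at 35°C in ambient air. S. pneumoniae ATCC 49619 was the quality-control strain in every run.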

Streptococcus pneumoniae [9] = experiment: Antibacterial activity against macrolide-resistant Streptococcus pneumoniae harboring erm(B) gene after overnight incubation by agar dilution method; format: functional; summary of the method: as §1
Streptococcus pyogenes [10] = experiment: Antibacterial activity against macrolide-resistant Streptococcus pyogenes harboring mef(A) gene after overnight incubation by agar dilution method; format: functional; summary of the method: as §1
Streptococcus pneumoniae [11] = experiment: Antibacterial activity against macrolide-resistant Streptococcus pneumoniae harboring mutation in L4 ribosomal protein after overnight incubation by agar dilution method; format: functional; summary of the method: as §1
Streptococcus pneumoniae [12] = experiment: Antibacterial activity against macrolide-resistant Streptococcus pneumoniae 1635 harboring erm(A) gene after 32 passages and 10 compound-free subculturing by retest method; format: functional
Summary of the method: (§3)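 Multistep selection by daily serial passage in subinhibitory drug concentrations. Medium was cation-adjusted Mueller-Hinton broth plus 5% lysed horse blood. Each day the next inoculum came from the tube 1–2 dilutions below the MIC whose turbidity matched the growth control, for up to 50 days. Clone MICs by CLSI macrodilution; identity to the parent confirmed by SmaI PFGE.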

Streptococcus pneumoniae [13] = experiment: Antibacterial activity against macrolide-susceptible Streptococcus pneumoniae 7127 harboring S20N mutation in L4 ribosomal protein and A105V mutation in L22 ribosomal protein after 43 passages and 10 compound-free subculturing by retest method; format: functional
Streptococcus pneumoniae [14] = experiment: Antibacterial activity against macrolide-resistant Streptococcus pneumoniae 3009 harboring mutation in 23S rRNA after 25 passages and 10 compound-free subculturing by retest method; format: functional
Streptococcus pneumoniae [15] = experiment: Antibacterial activity against macrolide-resistant Streptococcus pneumoniae 1635 harboring erm(A) gene after 49 passages and 10 compound-free subculturing by retest method; format: functional; summary of the method: as §3
Streptococcus pyogenes [16] = experiment: Antibacterial activity against macrolide-resistant Streptococcus pyogenes 237 harboring mutation in L4 ribosomal protein after overnight incubation by agar dilution method
Streptococcus pneumoniae [17] = experiment: Antibacterial activity against macrolide-susceptible Streptococcus pneumoniae 7127 harboring S20N mutation in L4 ribosomal protein and A105V mutation in L22 ribosomal protein after overnight incubation by agar dilution method; format: functional
Streptococcus pneumoniae [18] = experiment: Antibacterial activity against macrolide-susceptible Streptococcus pneumoniae 7127 harboring S20N mutation in L4 ribosomal protein and A105V mutation in L22 ribosomal protein after 16 passages and 10 compound-free subculturing by retest method; format: functional
Streptococcus pyogenes [19] = experiment: Antibacterial activity against Streptococcus pyogenes harboring mef(A) gene after overnight incubation by agar dilution method; format: functional; summary of the method: as §2
Streptococcus pneumoniae [20] = experiment: Antibacterial activity against Streptococcus pneumoniae harboring mutation in L4 ribosomal protein after overnight incubation by agar dilution method; format: functional; summary of the method: as §2
Streptococcus pneumoniae [21] = experiment: Antibacterial activity against macrolide-resistant Streptococcus pneumoniae 1076 harboring erm(B) and mef(A) gene after 18 passages and 10 compound-free subculturing by retest method; format: functional; summary of the method: as §3
Streptococcus pyogenes [22] = experiment: Antibacterial activity against macrolide-resistant Streptococcus pyogenes 2094 harboring erm(A) gene after 6 passages and 10 compound-free subculturing by retest method
Streptococcus pyogenes [23] = experiment: Antibacterial activity against macrolide-susceptible Streptococcus pyogenes 2132 after overnight incubation by agar dilution method
Streptococcus pyogenes [24] = experiment: Antibacterial activity against Streptococcus pyogenes harboring erm(A) gene after overnight incubation by agar dilution method; format: functional; summary of the method: as §2
Streptococcus pyogenes [25] = experiment: Antibacterial activity against macrolide-susceptible Streptococcus pyogenes after overnight incubation by agar dilution method; format: functional
Summary of the method: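 Agar dilution on Mueller-Hinton agar supplemented with 5% sheep blood, inoculum 10^4 CFU/spot, read after overnight incubation at 35°C in ambient air. Clinical isolates with defined genotypes; S. pneumoniae ATCC 49619 quality control strain included in each run. MIC50/MIC90 are MICs inhibiting 50% and 90% of isolates.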

Streptococcus pyogenes [26] = experiment: Antibacterial activity against macrolide-resistant Streptococcus pyogenes 237 harboring mutation in L4 ribosomal protein after 20 passages and 10 compound-free subculturing by retest method
Streptococcus pneumoniae [27] = experiment: Antibacterial activity against macrolide-resistant Streptococcus pneumoniae 3665 harboring mef(A) gene after overnight incubation by agar dilution method; format: functional
Streptococcus pneumoniae [28] = experiment: Antibacterial activity against macrolide-resistant Streptococcus pneumoniae 3665 harboring mef(A) gene after 26 passages and 10 compound-free subculturing by retest method; format: functional
Streptococcus pneumoniae [29] = experiment: Antibacterial activity against macrolide-resistant Streptococcus pneumoniae 2686 harboring mutation in L4 ribosomal protein after 14 passages and 10 compound-free subculturing by retest method; format: functional
Streptococcus pneumoniae [30] = experiment: Antibacterial activity against macrolide-susceptible Streptococcus pneumoniae 7127 harboring S20N mutation in L4 ribosomal protein and A105V mutation in L22 ribosomal protein after 38 passages and 10 compound-free subculturing by retest method; format: functional
Streptococcus pyogenes [31] = experiment: Antibacterial activity against macrolide-resistant Streptococcus pyogenes 2094 harboring erm(A) gene after overnight incubation by agar dilution method
Streptococcus pneumoniae [32] = experiment: Antibacterial activity against Streptococcus pneumoniae harboring mef(A) gene after overnight incubation by agar dilution method; format: functional; summary of the method: as §2

CC[C@H]1OC(=O)[C@H](C)[C@@H](O[C@H]2C[C@@](C)(OC)[C@@H](O)[C@H](C)O2)[C@H](C)[C@@H](O[C@@H]2O[C@H](C)C[C@H](N(C)C)[C@H]2O)[C@](C)(OC)C[C@@H](C)C(=O)[C@H](C)[C@@H](O)[C@]1(C)O [CLARITHROMYCIN]
0.06 µg/mL: MIC90 (Streptococcus pyogenes [25]) | MIC (Streptococcus pneumoniae [30])
0.03 µg/mL: MIC (Streptococcus pneumoniae [17]) | MIC (Streptococcus pyogenes [23]) | MIC50 (Streptococcus pyogenes [25])
2 µg/mL: MIC50 (Streptococcus pneumoniae [7]) | MIC50 (Streptococcus pyogenes [24]) | MIC (Streptococcus pneumoniae [27]) | MIC50 (Streptococcus pneumoniae [32])
0.25 µg/mL: MIC (Streptococcus pneumoniae [8]) | MIC (Streptococcus pyogenes [16])
0.5 µg/mL: MIC (Streptococcus pyogenes [31])
0.016 µg/mL: MIC (Streptococcus pneumoniae [13])
64 µg/mL: MIC (Streptococcus pneumoniae [14])
> 64 µg/mL: MIC (Streptococcus pneumoniae [1]) | MIC90 (Streptococcus pneumoniae [2]) | MIC50 (Streptococcus pneumoniae [4]) | MIC (Streptococcus pneumoniae [6]) | MIC50 (Streptococcus pneumoniae [9]) | MIC (Streptococcus pneumoniae [15]) | MIC (Streptococcus pneumoniae [21]) | MIC (Streptococcus pyogenes [22]) | MIC90 (Streptococcus pyogenes [24]) | MIC (Streptococcus pneumoniae [29])
0.125 µg/mL: MIC (Streptococcus pneumoniae [18])
1 µg/mL: MIC (Streptococcus pneumoniae [12]) | MIC (Streptococcus pyogenes [26])
16 µg/mL: MIC50 (Streptococcus pneumoniae [2]) | MIC (Streptococcus pneumoniae [5]) | MIC50 (Streptococcus pneumoniae [11]) | MIC50 (Streptococcus pneumoniae [20])
8 µg/mL: MIC (Streptococcus pyogenes [3]) | MIC90 (Streptococcus pyogenes [10]) | MIC90 (Streptococcus pyogenes [19]) | MIC (Streptococcus pneumoniae [28])
4 µg/mL: MIC90 (Streptococcus pneumoniae [7]) | MIC50 (Streptococcus pyogenes [10]) | MIC50 (Streptococcus pyogenes [19]) | MIC90 (Streptococcus pneumoniae [32])
32 µg/mL: MIC90 (Streptococcus pneumoniae [11]) | MIC90 (Streptococcus pneumoniae [20])

CCC[C@@H]1C[C@@H](C(=O)N[C@@H]([C@H]2O[C@H](SC)[C@H](O)[C@@H](O)[C@H]2O)[C@H](C)Cl)N(C)C1 [CLINDAMYCIN]
0.016 µg/mL: MIC (Streptococcus pneumoniae [27])
0.03 µg/mL: MIC (Streptococcus pneumoniae [5]) | MIC (Streptococcus pneumoniae [12]) | MIC (Streptococcus pneumoniae [17]) | MIC (Streptococcus pneumoniae [18]) | MIC (Streptococcus pyogenes [26]) | MIC (Streptococcus pneumoniae [28]) | MIC (Streptococcus pneumoniae [29]) | MIC (Streptococcus pneumoniae [30])
1 µg/mL: MIC (Streptococcus pneumoniae [14])
0.06 µg/mL: MIC50 (Streptococcus pneumoniae [2]) | MIC (Streptococcus pyogenes [3]) | MIC50 (Streptococcus pneumoniae [4]) | MIC50 (Streptococcus pneumoniae [7]) | MIC90 (Streptococcus pneumoniae [7]) | MIC50 (Streptococcus pyogenes [10]) | MIC50 (Streptococcus pneumoniae [11]) | MIC (Streptococcus pyogenes [16]) | MIC50 (Streptococcus pyogenes [19]) | MIC50 (Streptococcus pneumoniae [20]) | MIC (Streptococcus pyogenes [22]) | MIC (Streptococcus pyogenes [23]) | MIC50 (Streptococcus pyogenes [25]) | MIC90 (Streptococcus pyogenes [25]) | MIC (Streptococcus pyogenes [31]) | MIC50 (Streptococcus pneumoniae [32]) | MIC90 (Streptococcus pneumoniae [32])
> 64 µg/mL: MIC90 (Streptococcus pneumoniae [2]) | MIC50 (Streptococcus pneumoniae [9]) | MIC (Streptococcus pneumoniae [21])
0.25 µg/mL: MIC (Streptococcus pneumoniae [13]) | MIC (Streptococcus pneumoniae [15]) | MIC90 (Streptococcus pyogenes [24])
0.125 µg/mL: MIC (Streptococcus pneumoniae [8]) | MIC90 (Streptococcus pyogenes [10]) | MIC90 (Streptococcus pneumoniae [11]) | MIC90 (Streptococcus pyogenes [19]) | MIC90 (Streptococcus pneumoniae [20]) | MIC50 (Streptococcus pyogenes [24])
8 µg/mL: MIC (Streptococcus pneumoniae [1]) | MIC (Streptococcus pneumoniae [6])
